Legend:
[1] = folding enthalpy; higher = less favourable; fluorescence melt of hairpins on a sequencing array, two-state fit; conditions: sodium 0.088 M
Procedure, shortened: (§1)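 To match UV melts, fitted temperatures were raised by 9.35 °C. These fits were bootstrapped two-state models that gave melting temperature and folding enthalpy, combined by inverse variance over four replicates. The input was normalised Cy3 fluorescence of library hairpins with annealed Cy3 and quencher oligos on a sequenced MiSeq flow cell, imaged in 50 mM Na-HEPES pH 8.0, 25 mM NaCl in 2.5 °C steps up to 60 °C.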

[2] = melting temperature; fluorescence melt of hairpins on a sequencing array, two-state fit, raised by 9.35 °C to match UV melts; conditions: sodium 0.088 M
Procedure, shortened: as §1

Sequence | folding enthalpy [1] [kcal/mol] | Tm [2] [°C]
GATCCTCTTAGGATC ((((((...)))))) | -35.3 | 55.2
GAAGAACCGAAAGGTTTC (((..(((....)))))) | -11.5 | 33
GATCTGGGGCCAGATC ((((((....)))))) | -47.6 | 50.5
GCATCCGGAAACGGGTGC (((.(((....))).))) | -39.5 | 62.7
GTTGTACGAAAGTAGAAC (((.(((....))).))) | -30.1 | 44
GCACGTGGAAACACGTAC (.(((((....))))).) | -14.2 | 44.1
GACCAGGGAAACTTGGTC (((((.(....).))))) | -37.8 | 47.8
GTGGCACCGAAAGGTCAC (((..(((....)))))) | -14.9 | 42.6
GATCCGAGTACGGATC ((((((....)))))) | -40.8 | 58.6
GCACAGCGAAAGCTTCGC ((..(((....)))..)) | -12.4 | 39.8
GATTACGCGAAAGCGATC (((..(((....)))))) | -6.5 | 21.4
GATCTATTCATAGATC ((((((....)))))) | -35.8 | 49.9
GATCGTAACTACGATC ((((((....)))))) | -41.6 | 56
GTTTTAGGAAACTAAAGC (.(((((....))))).) | -15 | 31.5
GGGGCCGAAAGGCTACCC ((((((....)))..))) | -14.8 | 53.2
GCATCGGGAAACCAATGC ((((.((....)).)))) | -29 | 42.2
GATCCGGGAGCGGATC ((((((....)))))) | -37.4 | 61.1
GCGACGGGAAACCGCCAC (.(.(((....))).).) | -13.4 | 31.9
GCGTTGTGACGC ((((....)))) | -31.6 | 59
GCTGGACCGAAAGGTAGC (((..(((....)))))) | -18.5 | 39.5
GTTTTGCGAAAGCACAAC (((.(((....))).))) | -28.1 | 44.2
GATCTAATCGTAGATC ((((((....)))))) | -13.7 | 36.1
GACTTCGGAAACAAAGTC (((((.(....).))))) | -25.6 | 34

Sequence | folding enthalpy [1] [kcal/mol] | Tm [2] [°C]
GATCGCTCTGCGATC ((((((...)))))) | -41.8 | 68.5
GCCAGACGAAAGTCGGGC (((.(((....))).))) | -34 | 68.6
GTTTGAGGAAACTTGAAC (((..((....))..))) | -17.3 | 33.1
GTTGTGTCGAAAGACAAC (((..(((....)))))) | -24.9 | 51.1
GTTCTGGGAAACTAGAAC (((((.(....).))))) | -29.6 | 42.9
GTGTACGGAAACGTGTAC ((..(((....)))..)) | -20.4 | 35.2
GGTACCGAAAGGTGGACC ((((((....)))..))) | -17 | 37.8
GATCTGACCGCAGATC ((((((....)))))) | -27.4 | 48
GGAATTGGAAACAATTCC (((((((....))))))) | -45.1 | 56.3
GTGGTAGGAAACTACCAC (((((((....))))))) | -54.9 | 61.2
GATCAAATACTTGATC ((((((....)))))) | -33.2 | 39.9
GCTTGACGAAAGTCGAGC (((.(((....))).))) | -39 | 63.1
GTATACGCGAAAGCGTAC (((..(((....)))))) | -7.12 | 37.9
GATCCCCCCGGGATC ((((((...)))))) | -33.1 | 65.8
GCCTCCGAAAGGACAGGC ((((((....)))..))) | -36.5 | 49.8
GTGCAAGCGAAAGCTCAC (((..(((....)))))) | -13.4 | 42.9
GATCTGCTATCAGATC ((((((....)))))) | -35.3 | 49.6
GCACGGGCGAAAGCCTGC (((..(((....)))))) | -12.7 | 45.2
GTGTTGGAAACAACAC ((((((....)))))) | -35 | 56.8
GTTCTCCGAAAGGAAAAC (((.(((....))).))) | -25.2 | 35.5
GTAAAGGCGAAAGCCTAC (((..(((....)))))) | -10 | 35
GCGAGGTCTCGC ((((....)))) | -22 | 54.9
GGCGGTCGAAAGACGGCC (((.(((....))).))) | -34.5 | 68.2

Sequence | folding enthalpy [1] [kcal/mol] | Tm [2] [°C]
GAAAACGGAAACGTTTTC (((((((....))))))) | -39.4 | 57.9
GTCTATCGAAAGATGAC (((.(((....)))))) | -27.1 | 42
GGTTCCGAAAGGATTACC ((((((....)))..))) | -19.9 | 34.6
GATCGTTTTTACGATC ((((((....)))))) | -44.7 | 56.9
GGGTGCCGAAAGGCTCCC (((.(((....))).))) | -20.6 | 69.1
GCAGCCGGAAACGGCCGC ((.((((....)))).)) | -17.2 | 58.9
GTGGCCTCGAAAGAGCAC (((..(((....)))))) | -14.7 | 37.4
GCACGCGGAAACGCGCAC (..((((....))))..) | -7.82 | 31.1
GTTATCCCGAAAGGGAAC (((..(((....)))))) | -10 | 26.8
GTTCTGCCGAAAGGCAAC (((..(((....)))))) | -7.25 | 25.1
GATGGAGGAAACTCCACC (.(((((....))))).) | -16.3 | 34.1
GGCCGGCGAAAGCCGCC (((.(((....)))))) | -12 | 65.3
GCTATCGCGAAAGCGAGC (((..(((....)))))) | -10.3 | 39.2
GCATTTGAAAAAATGC ((((((....)))))) | -30.9 | 52.8
GTGCGCGAAAGCGATCAC ((((((....)))..))) | -13.4 | 41
GTCGCTGCGAAAGCAGAC (((..(((....)))))) | -10 | 38.5
AGTGAGAAATCACT (((((....))))) | -15.7 | 38.5
GCCCCCCGAAAGGGCGGC (((.(((....))).))) | -32.6 | 60.2
GGCAGACGAAAGTCAGCC (((.(((....))).))) | -32.8 | 64.4
GAACTCGGAAACGAGTCC (.(((((....))))).) | -14.6 | 43.4
GCTGGCGGAAACGCCAAC (.(((((....))))).) | -11.2 | 43.7
GGGAACGAAAGTTGCCC ((((((....))).))) | -28.6 | 53
GTGCCCGAAAGGGGGCAC ((((((....)))..))) | -22.2 | 69.1

Sequence | folding enthalpy [1] [kcal/mol] | Tm [2] [°C]
GCGGTTGGAAACGACCGC (((((.(....).))))) | -48.8 | 62.9
GTTGCCGAAAGGCGAAAC ((((((....)))..))) | -9.33 | 33.2
GGCCGTCGAAAGACCGCC (((.(((....))).))) | -42.5 | 53
GCGAACGGTCGC ((((....)))) | -30.9 | 47.7
GGTTCGGGAAACCAAACC ((((.((....)).)))) | -30.3 | 40.4
GGTATTGGAAACAATGCC ((.((((....)))).)) | -37.1 | 47.7
GTGTTCGGAAACAAACAC (((((.(....).))))) | -29.7 | 37.8
GCTGTGCGAAAGCATTGC ((..(((....)))..)) | -20.7 | 53.5
GTGGTCGAAAGACTCCAC ((((((....)))..))) | -13.7 | 38.9
GAGTAGGAAACTACTC ((((((....)))))) | -30.1 | 51.1
GGAAGCCGAAAGGCTCC (((.(((....)))))) | -15.7 | 56
CGGCCGGAAACGGACCG ((((((....))).))) | -25 | 54.6
ATGCAGAAATGCAT (((((....))))) | -24.1 | 46.2
GATCTAAGGTTAGATC ((((((....)))))) | -31.6 | 39.3
GCAAGGCGAAAGCGTAGC ((.(.((....)).).)) | -11.6 | 40.5
GCGGGCGAAAGCCAACGC ((((((....)))..))) | -22.4 | 65.3
AAGTGGAAACACTT (((((....))))) | -19.6 | 42
GCAGCCGAAAGGCCTTGC ((((((....)))..))) | -10.6 | 35.7
GCAGCGCCGAAAGGCTGC (((..(((....)))))) | -14.7 | 53.9
GTCAGTGGAAACACTAAC ((.((((....)))).)) | -17.4 | 30.9
GAATAGCGAAAGCTTTTC (((.(((....))).))) | -20.6 | 36.6
GGATCCGGAAACGAATCC ((((.((....)).)))) | -29 | 41.8
GATCGCGAGGGCGATC ((((((....)))))) | -38 | 68

Reference: the array DNA melting data of Ke et al. (doi:10.1101/2024.01.08.574731)
